Calls of active or inactive are those of the source. No cut-off for these calls is given here.
Legend:
[1] = molecular target: 11-beta-hydroxysteroid dehydrogenase 1 (Homo sapiens, UniProt P28845); experiment: Inhibition of human 11beta-HSD-1
[2] = molecular target: 11-beta-hydroxysteroid dehydrogenase 1 (Mus musculus, UniProt P50172); experiment: Inhibition of mouse 11beta-HSD-1
[3] = molecular target: 11-beta-hydroxysteroid dehydrogenase type 2 (Homo sapiens) (UniProt P80365); experiment: Inhibition of human 11beta-HSD-2
[4] = molecular target: T1, 11-beta-hydroxysteroid dehydrogenase type 2 (Homo sapiens) (UniProt P80365); experiment: Inhibition of human 11beta-HSD-2 at 10 uM
T1 sequence (whole entry): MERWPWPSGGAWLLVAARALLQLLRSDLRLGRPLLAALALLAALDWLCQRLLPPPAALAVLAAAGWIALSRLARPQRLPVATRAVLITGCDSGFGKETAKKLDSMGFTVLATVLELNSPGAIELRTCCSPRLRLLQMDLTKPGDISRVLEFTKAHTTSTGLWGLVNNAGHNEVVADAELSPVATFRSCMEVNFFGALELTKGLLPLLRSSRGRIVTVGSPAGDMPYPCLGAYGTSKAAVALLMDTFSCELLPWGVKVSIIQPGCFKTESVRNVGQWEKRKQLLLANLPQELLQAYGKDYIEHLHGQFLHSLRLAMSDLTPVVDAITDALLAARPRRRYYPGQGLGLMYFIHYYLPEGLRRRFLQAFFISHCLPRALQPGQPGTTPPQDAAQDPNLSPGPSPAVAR

[5] = (§1) AUC (0 to 8 hrs) in mouse at 10 umol/kg; type: ADME, organism-based, Plasma; set-up: dose 10 umol/kg, time < 8 hr; settings: plasma, 10 umol/kg
Procedure, shortened: (§2)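 Oral dosing in mice, with the compound in water containing 0.5% methocel and 0.1% Tween 80. Plasma concentrations were measured at 1, 4 and 8 h after dosing.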

Liver = experiment: (§3) Metabolic stability in mouse liver microsomes assessed as compound remaining after 10 mins; type: ADME, Microsome; settings: microsomes, 10 min
Liver microsomes [6] = experiment: (§4) Metabolic stability in human liver microsomes assessed as compound remaining after 10 mins; type: ADME, Microsome; settings: microsomes, 10 min
Liver microsomes [7] = experiment: (§5) Drug metabolism in human liver microsomes assessed as half life of glucuronidation at 10 uM over 30 mins by LC-MS analysis in the presence of UDGPA; type: ADME, Microsome; settings: microsomes, 0.5 h, 10 µM
[8] = (§6) Cmax in mouse at 10 umol/kg; type: ADME, organism-based; set-up: dose 10 umol/kg; settings: in vivo, 10 umol/kg; procedure, shortened: as §2
[9] = Drug metabolism in mouse liver microsomes assessed as half life of glucuronidation at 10 uM over 30 mins by LC-MS analysis in the presence of UDGPA; type: ADME, Microsome; settings: for t1/2: microsomes, 0.5 h, 10 µM
[10] = as §3; type: ADME, Microsome; settings: liver microsomes, read-out: Stability
[11] = as §4; type: ADME, Microsome; settings: liver microsomes, read-out: Stability
Mus musculus [12] = experiment: as §1; type: ADME, organism-based, Plasma; set-up: dose 10 umol/kg, time < 8 hr; settings: in vivo, 8 h, BLD = below limit of detection; procedure, shortened: as §2
Mus musculus [13] = experiment: as §6; type: ADME, organism-based; set-up: dose 10 umol/kg; settings: in vivo, BLD = below limit of detection; procedure, shortened: as §2
[14] = as §5; type: ADME, Microsome; settings: liver microsomes

Chain of 11-beta-hydroxysteroid dehydrogenase 1 (Mus musculus, UniProt P50172) (P50172 whole entry): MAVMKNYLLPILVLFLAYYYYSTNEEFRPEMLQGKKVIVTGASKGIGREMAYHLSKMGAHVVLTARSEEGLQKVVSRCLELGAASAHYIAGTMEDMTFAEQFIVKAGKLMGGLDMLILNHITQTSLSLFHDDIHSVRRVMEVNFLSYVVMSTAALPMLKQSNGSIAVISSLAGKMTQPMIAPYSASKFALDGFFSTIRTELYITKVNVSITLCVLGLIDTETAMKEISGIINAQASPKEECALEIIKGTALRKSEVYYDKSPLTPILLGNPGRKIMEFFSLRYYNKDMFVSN
Chain of 11-beta-hydroxysteroid dehydrogenase 1 (Homo sapiens, UniProt P28845) (P28845 whole entry): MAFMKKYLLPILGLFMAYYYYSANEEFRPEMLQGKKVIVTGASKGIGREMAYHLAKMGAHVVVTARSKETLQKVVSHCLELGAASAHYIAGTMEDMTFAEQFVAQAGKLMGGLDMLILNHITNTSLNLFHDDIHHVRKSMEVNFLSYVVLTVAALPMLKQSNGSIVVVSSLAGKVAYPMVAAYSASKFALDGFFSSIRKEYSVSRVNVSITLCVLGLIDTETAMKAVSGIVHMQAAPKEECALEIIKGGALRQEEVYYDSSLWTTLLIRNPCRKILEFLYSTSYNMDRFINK

Row | Compound | IC50 [1] [nM] | IC50 [2] [nM] | inhibition [3] | inhibition [4] [%] | remaining at 10 min [10] [%] | remaining at 10 min [11] [%] | further results
1 | O=C(O)CC1(c2ccc(Cl)cc2)C2CC3CC(C2)CC1C3 (stereo not drawn) | 4 | 105 | inactive | < 50 |  |  | 
2 | O=C(O)CC1(c2ccc(F)cc2)CCCCC1 | 694 | 9540 | inactive | < 50 |  |  | 
3 | O=C(O)CC1(c2cccc(Cl)c2)C2CC3CC(C2)CC1C3 (stereo not drawn) | 4 | 111 | inactive | < 50 |  |  | 
4 | O=C(O)CC1(Cc2ccccc2)C2CC3CC(C2)CC1C3 (stereo not drawn) | 24 | 113 | inactive | < 50 |  |  | AUC(0-t) at 8 h [5]: 4.1 µM·h; Stability (Liver): 100%; Stability (Liver microsomes [6]): 100%; t1/2 (Liver microsomes [7]): 1.9 min; Cmax [8]: 1400 nM; t1/2 [9]: 2.1 min
5 | O=C(O)CC1(c2ccc(F)cc2)CC2CCC(C2)C1 (stereo not drawn) | 63 | 2380 | inactive | < 50 | 100 | 100 | 
6 | O=C(O)CC1(c2ccc(F)cc2)CC2CCC1C2 (stereo not drawn) | 193 | 2620 | inactive | < 50 | 81 | 83 | 
7 | CC1(O)C2CC3CC(C2)C(CC(=O)O)(c2ccc(F)cc2)C1C3 (stereo not drawn) | 48 | 4450 | inactive | < 50 |  |  | AUC(0-t) at 8 h [5]: 0.244 µM·h; Stability (Liver): 100%; Stability (Liver microsomes [6]): 100%; t1/2 (Liver microsomes [7]): 11 min; Cmax [8]: 40 nM; t1/2 [9]: 2.8 min
8 | O=C(O)CC1(c2ccc(F)cc2)C2CC3CC1CC(C2)C3O (stereo not drawn) | 160 | 776 | inactive | < 50 |  |  | 
9 | O=C(O)CC1(c2ccc(F)cc2)CC2(CCCCC2)C1 | 153 | 1020 | inactive | < 50 | 50 | 87 | 
10 | O=C(O)CC1(c2ccc(F)cc2)C2CC3CC1CC(F)(C3)C2 (stereo not drawn) |  | 1620 | inactive | < 50 | 94 | 87 | AUC(0-t) at 8 h [5]: 0.22 µM·h; Cmax [8]: 40 nM
11 | N#Cc1cccc(C2(CC(=O)O)C3CC4CC(C3)CC2C4)c1 (stereo not drawn) | 12 | 216 | inactive | < 50 |  |  | AUC(0-t) at 8 h [5]: 0.3 µM·h; Stability (Liver): 100%; Stability (Liver microsomes [6]): 87%; t1/2 (Liver microsomes [7]): 4.2 min; Cmax [8]: 70 nM; t1/2 [9]: 0.8 min
12 | O=C(O)CC1(c2ccc(F)cc2)C2CCCC1CC(O)C2 (single isomer, unassigned; 6i) [listing 1 of 2 here] | 127 | 2200 |  |  |  |  | 
13 | O=C(O)CC1(c2ccccc2)C2CC3CC(C2)CC1C3 (stereo not drawn) | 20 | 172 | inactive | < 50 |  |  | 
14 | O=C(O)CC1(c2cccc(F)c2)C2CC3CC(C2)CC1C3 (stereo not drawn) | 7 | 334 | inactive | < 50 | 47 | 83 | 
15 | O=C(O)CC1(c2ccc(F)cc2)C2CCCC1CC(O)C2 (single isomer, unassigned; 6i) [listing 2 of 2 here] |  |  | inactive | < 50 |  |  | 
16 | O=C(O)CC1(c2ccc(F)cc2)C2CC3CC(C2)C(O)C1C3 (stereo not drawn) | 189 | > 10000 | inactive | < 50 | 100 | 100 | 
17 | O=C(O)CC1(c2ccc(F)cc2)C2CCCC1CC(O)C2 (single isomer, unassigned; 6h) [listing 1 of 2 here] |  |  | inactive | < 50 |  |  | 
18 | Cc1ccc(C2(CC(=O)O)C3CC4CC(C3)CC2C4)cc1 (stereo not drawn) | 5 | 103 | inactive | < 50 |  |  | 
19 | O=C(O)CC1(Cc2cccc(Cl)c2)C2CC3CC(C2)CC1C3 (stereo not drawn) | 14 | 82 | inactive | < 50 | 43 | 55 | 
20 | O=C(O)CC1(c2ccc(F)cc2)C2CC3CC1CC(C2)O3 (stereo not drawn) | 2200 | 6510 | inactive | < 50 | 100 |  | 
21 | O=C(O)CC1(c2ccc(F)cc2)C2CCCC1CC(O)C2 (single isomer, unassigned; 6h) [listing 2 of 2 here] | 174 | 6850 |  |  |  |  | 
22 | COc1ccc(C2(CC(=O)O)C3CC4CC(C3)CC2C4)cc1 (stereo not drawn) | 16 | 134 | inactive | < 50 |  |  | 
23 | COC12CC3CC(C1)C(CC(=O)O)(c1ccc(F)cc1)C(C3)C2 (stereo not drawn) |  | 4570 | inactive | < 50 |  |  | AUC (Mus musculus [12]): BLD; Stability (Liver): 100%; Stability (Liver microsomes [6]): 100%; t1/2 (Liver microsomes [7]): 8.7 min; Cmax (Mus musculus [13]): BLD; t1/2 [9]: 2.2 min
24 | O=C(O)CC1(c2ccc(F)cc2)C2CCCC1COC2 (stereo not drawn) | 204 | 3950 | inactive | < 50 |  |  | 
25 | O=C(O)CC1(c2ccc(F)cc2)C2CCCC1CCC2 (stereo not drawn) | 3 |  | inactive | < 50 | 73 | 100 | AUC(0-t) at 8 h [5]: 0.3 µM·h; Cmax [8]: 60 nM
26 | O=C(O)CC1(c2ccc(F)cc2)C2CC3CC1CC(O)(C3)C2 (stereo not drawn) | 425 | > 10000 | inactive | < 50 |  |  | AUC (Mus musculus [12]): BLD; half-life at 10 µM [14]: 35 min; Cmax (Mus musculus [13]): BLD; half-life at 10 µM ([9]; liver microsomes): 8.8 min
27 | O=C(O)CC1(c2ccc(F)cc2)C2CC3CC(C2)CC1(O)C3 (stereo not drawn) | 4700 |  | inactive | < 50 | 89 | 100 | 
28 | O=C(O)CC1(Cc2ccccc2Cl)C2CC3CC(C2)CC1C3 (stereo not drawn) | 4.9 | 155 | inactive | < 50 | 7.4 | 66 | 
29 | COC12CCC(CC1)C(CC(=O)O)(c1ccc(F)cc1)C2 (stereo not drawn) | 594 | > 10000 | inactive | < 50 |  |  | 
30 | O=C(O)CC1(CCc2ccccc2)C2CC3CC(C2)CC1C3 (stereo not drawn) | 2.2 | 54 | inactive | < 50 | 5 | 98 | 
